# ChEMBL document CHEMBL2424538, “Synthesis, resolution, and biological evaluation of atropisomeric (aR)- and (aS)-16-methyllamellarins N: unique effects of the axial chirality on the selectivity of protein kinases inhibition” (J Med Chem, 2013)
# Activity calls are given as the source filed them. The rule behind the calls is not given here.
# Assays:
# Bos taurus = organism: Bos taurus; assay: Inhibition of calf thymus DNA topoisomerase 1-mediated relaxation of supercoiled pBR322 plasmid DNA at 50 uM 30 mins by ethidium bromide staining
# [1] = Inhibition of M-phase starfish oocytes CDK1/cyclin B using [gamma-33P]ATP after 30 mins; parameters: species or system Marthasterias glacialis; conditions: oocyte
# Procedure, shortened: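 CDK1/cyclin B extracted from oocytes in homogenization buffer, affinity-purified on p9CKShs1-Sepharose and eluted with free p9CKShs1. Activity measured in buffer C with 1 mg/mL histone H1 and 15 μM [γ-33P]ATP, 30 min at 30 °C. Read-out: 33P captured on P81 phosphocellulose by scintillation counting; blank subtracted; activity as % of uninhibited control; DMSO controls.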
# [2] = molecular target: Dual specificity tyrosine-phosphorylation-regulated kinase 1A (Homo sapiens, UniProt Q13627); assay: Inhibition of human recombinant DYRK1A expressed in Escherichia coli using [gamma-33P]ATP after 30 mins
# Procedure, shortened: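 Enzyme (DYRK1A GST fusion purified on glutathione-agarose) assayed like CDK1/cyclin B: buffer C, 1 mg/mL histone H1, 15 μM [γ-33P]ATP, 30 min at 30 °C, P81 filter capture, scintillation counting, % of activity without inhibitor.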
# [3] = Cytotoxicity against human SH-SY5Y cells after 72 hrs by MTS assay; type: functional, cell-based
# Procedure, shortened: (§1)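 Neuroblastoma cells grown in DMEM with 2 mM L-glutamine, antibiotics and 10% FCS; viability read by MTS reduction. Triplicate assays, values within 10%. IC50 estimated graphically from dose−response curves of at least six inhibitor concentrations.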
# HeLa = assay: Cytotoxicity against human HeLa cells after 72 hrs by colony formation assay; type: functional, cell-based
# Procedure, shortened: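 HeLa cells, 100−150 per well, cultured 72 h at 37 °C under 5% CO2 with varying compound concentrations in MEM with 10% fetal calf serum plus penicillin/streptomycin. Colonies (clusters of ≥40 cells) counted after methylene blue staining. Duplicates, at least four concentrations; IC50 by least-squares fit to logarithm-probit analysis.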
# [4] = Inhibition of porcine brain CK1delta/epsilon using CKS peptide and [gamma-33P]ATP as substrate after 30 mins; parameters: species or system Sus scrofa
# Procedure, shortened: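 CK1δ/ε affinity-purified on immobilized axin fragment. Reaction captured on P81 phosphocellulose, washed in 1% phosphoric acid, scintillation counted; blanks subtracted; activity as % of no-inhibitor control, DMSO controls.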
# IMR-32 = assay: Cytotoxicity against human IMR32 cells after 72 hrs by MTS assay; type: functional, cell-based; conditions: IMR-32, 72 h; procedure, shortened: as §1
# [5] = molecular target: Glycogen synthase kinase-3 (Sus scrofa, UniProt B2LUN4+I6LNT8); assay: Inhibition of porcine brain GSK-3alpha/beta using GS-1 peptide and [gamma-33P]ATP as substrate after 30 mins
# Procedure, shortened: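 GSK-3α/β purified on immobilized axin, diluted 1/100 in 1 mg/mL BSA with 10 mM DTT. Substrate GS-1 phosphopeptide (5 μL of 4 μM), buffer A pH 7.5, 15 μM [γ-33P]ATP, 30 min at 30 °C. Radioactivity on P81 paper counted; blank subtracted; results as % of activity without inhibitor.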
Structure (SMILES),inhibition (Bos taurus),IC50 [1] [nM],IC50 [2] [nM],IC50 [3] [nM],IC50 (HeLa) [nM],IC50 [4] [nM],IC50 (IMR-32) [nM],IC50 [5] [nM]
CC[C@@]1(O)C(=O)OCc2c1cc1n(c2=O)Cc2cc3ccccc3nc2-1,Active,,,,,,,
COc1cc(-c2c3c4cc(OC)c(O)cc4oc(=O)c3n3ccc4cc(O)c(OC)cc4c23)ccc1O,Active,,,,,,,
COc1ccc(-c2c3c4cc(OC)c(O)cc4oc(=O)c3n3ccc4cc(O)c(OC)cc4c23)cc1O,Active,70,35,40,32,> 10000,19,5
